27 molecules from ChEMBL document CHEMBL2086353, “Design, synthesis and structure-activity relationship of novel inhibitors against H5N1 hemagglutinin-mediated membrane fusion” (Eur J Med Chem, 2012) can be followed below.

Activity calls are given as the source filed them. The calls are words filed in the database; no cut-off is given here.

The test system of the first test is MDCK. The test is described as follows: Inhibition of Vesicular stomatitis virus G hemagglutininin-mediated membrane fusion assessed as inhibition of […] infection of MDCK cells by luciferase reporter gene assay. It counts as cell-based. The method, boiled down:
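Specificity control: VSV-G-pseudotyped luciferase-reporter particles replace the H5N1 pseudovirus. Compound preincubated with particles (1 ng p24/well) for 30 min at 37 °C, then added to MDCK cells (DMEM, 10% FCS) for 48 h. Lysate luciferase read on a luminometer.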
Consider `O=C(NCCc1cccs1)c1cc(F)cc(C(F)(F)F)c1`, for which the inhibition entry is “inactive”.
Turning to `O=C(NCCN1CCCC1)c1cc(F)cc(C(F)(F)F)c1`, the inhibition result was “inactive”.
With `O=C(NCc1ccncc1)c1cc(F)cc(C(F)(F)F)c1`, the inhibition entry was “inactive”.

A further test concerns Influenza A virus. Put plainly: Antiviral activity against Influenza A virus (A/Thailand/Kan353/2004(H5N1)) assessed as inhibition of viral infection. The class given is functional, organism-based.
For orientation: IC50 means the point on the concentration scale where inhibition reaches its midpoint. For `O=C(NCCN1CCCCC1)c1cc(F)cc(C(F)(F)F)c1`, the concentration for half-maximal inhibition (IC50) was found to be 27 µM.

System in a further test: not listed separately
Put plainly: Inhibition of Influenza A virus (A/Anhui/1/2005(H5N1)) hemagglutininin-mediated membrane fusion assessed as inhibition of H5N1 pesudovirus infection of MDCK cells using A/Anhui/1/2005(H5N1) hemagglutinin plasmid and NA plasmid from N1 subtype strain A/Thailand/Kan353/ 2004 infected in 293T cells by luciferase reporter gene assay. The class given is cell-based. The method, boiled down:
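MDCK target cells grown in DMEM with glutamine and 10% FCS. Compound at indicated concentrations preincubated with H5N1 HA/NA-pseudotyped luciferase-reporter particles (1 ng p24/well) for 30 min at 37 °C. Mixture then added to cells for 48 h. Cells PBS-washed and lysed, and luciferase activity read on a luminometer.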
On the technique in general: A reporter such as luciferase makes a cellular process visible.
Consider `O=C(NCCN1CCCCC1)c1cc(C(F)(F)F)cc(C(F)(F)F)c1`, for which the IC50 was 2.51 µM.
Regarding `O=C(NCCc1cccs1)c1cncc(Br)c1`, the IC50 came to 7.61 µM.
Turning to `CC(NC(=O)c1cc(C(F)(F)F)cc(C(F)(F)F)c1)c1ccc2ccccc2c1` (stereo unspecified), the 50% inhibitory concentration (IC50) stood at 40.8 µM.
Consider `O=S(=O)(NCCN1CCCCC1)c1cccc(C(F)(F)F)c1`, for which the concentration for half-maximal inhibition (IC50) was determined as 54.9 µM.
With `O=C(NCCc1ccccc1)c1cccc(C(F)(F)F)c1`, the 50% inhibitory concentration (IC50) turned out to be 80 µM.
`O=C(NCc1cccnc1)c1cc(C(F)(F)F)cc(C(F)(F)F)c1`: the 50% inhibitory concentration (IC50) is 2.46 µM.
For the molecule `CN1CCN(CCCNC(=O)c2cc(C(F)(F)F)cc(C(F)(F)F)c2)CC1`, the IC50 came out at 66.6 µM.
Consider `O=C(NCCc1cccs1)c1cc(C(F)(F)F)cc(C(F)(F)F)c1`, for which the half-maximal inhibitory concentration (IC50) came out at 2.44 µM.
In the case of `O=C(NCCN1CCCC1)c1cc(O)c(O)cc1O`, the concentration for half-maximal inhibition (IC50) worked out at 41.5 µM.
`O=C(NCCN1CCCCC1)c1cc(F)cc(C(F)(F)F)c1`: the 50% inhibitory concentration (IC50) was 0.37 µM.
In the case of `CN1CCN(CCCNC(=O)c2cc(F)cc(C(F)(F)F)c2)CC1`, the IC50 was found to be 84.3 µM.
Same read-out and setting: for `O=C(NC1CCCCC1)c1cccc(C(F)(F)F)c1` the value was 7.8 µM; for `O=C(NCCc1cccs1)c1cc(F)cc(C(F)(F)F)c1`, 0.22 µM.
Regarding `O=C(NCCc1cccs1)c1cncc(Cl)c1`, the IC50 came to 9.2 µM.
Still for that read-out and setting: under `CC(NC(=O)c1cc(F)cc(C(F)(F)F)c1)c1ccc2ccccc2c1` (stereo unspecified) stands 49 µM; under `O=C(NCCOC(=O)c1cc(F)cc(C(F)(F)F)c1)c1cc(F)cc(C(F)(F)F)c1`, 60 µM.
In the case of `O=C(NCCN1CCCC1)c1cc(F)cc(C(F)(F)F)c1`, the IC50 was found to be 0.38 µM.
On the same count and under the same terms, for `O=C(NCCc1ccccc1)c1cc(F)cc(C(F)(F)F)c1` the value was 0.33 µM; for `O=C(NCCc1ccccc1)c1cc(C(F)(F)F)cc(C(F)(F)F)c1`, 2.47 µM; for `O=C(NCCN1CCCC1)c1cc(C(F)(F)F)cc(C(F)(F)F)c1`, 1.71 µM.
Consider `O=C(NCCc1cccs1)c1cccc(C(F)(F)F)c1`, for which the IC50 was determined as 4.33 µM.
For `O=C(NCCN1CCCCC1)c1cncc(Br)c1`, the concentration for half-maximal inhibition (IC50) came out at 5.13 µM.
Still for that read-out and setting: for `O=C(NCc1ccncc1)c1cc(F)cc(C(F)(F)F)c1` the value was 0.56 µM; for `O=C(NCCN1CCOCC1)c1cc(F)cc(C(F)(F)F)c1`, 1.22 µM; for `O=C(OCCN1CCCCC1)c1cc(F)cc(C(F)(F)F)c1`, 61.2 µM.
Same read-out and setting: under `O=C(NCCN1CCOCC1)c1cc(C(F)(F)F)cc(C(F)(F)F)c1` stands 9.89 µM; under `O=C(NCCN1CCCCC1)c1cncc(Cl)c1`, 6.25 µM.
